In ChEMBL document CHEMBL5329156, “Discovery and development of novel substituted monohydrazides as potent antifungal agents” (RSC Med Chem, 2023):
Values after ≈ are worked out from the molar mass of the structure shown. Active and inactive are the calls of the source. The calls are words filed in the database; no cut-off is given here.

Tests used:
[Candida] auris [1] = Antifungal activity against Candida auris AR Bank # 0384 assessed as fungal growth inhibition by double dilution method; type: functional; settings: Candidozyma auris
Method in brief: (§1)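 Broth microdilution after CLSI M27-A3/M38-A2 with minor changes. Single colony grown overnight in YPD at 35 °C, 200 rpm. Compound final range 0.06-31.3 µg/mL; incubated 48 h at 35 °C.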

Aspergillus fumigatus [2] = assay: Antifungal activity against Aspergillus fumigatus NRRL 5109 assessed as fungal growth inhibition by double dilution method; type: functional
Candida albicans [3] = assay: Antifungal activity against itraconazole/fluconazole resistant Candida albicans ATCC 90819 assessed as fungal growth inhibition by double dilution method; type: functional
Method in brief: (§2)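 Broth microdilution after CLSI M27-A3/M38-A2 with minor modifications. A single colony was grown overnight in YPD at 35 °C with shaking at 200 rpm. Cells were mixed 1:1 with compound (final 0.06-31.3 µg/mL, from DMSO stocks) and incubated 48 h at 35 °C.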

Saccharomyces cerevisiae [4] = assay: Antifungal activity against Saccharomyces cerevisiae AR Bank # 400 assessed as fungal growth inhibition by double dilution method; type: functional; method in brief: as §1
[Candida] auris [5] = Antifungal activity against Candida auris AR Bank # 383 assessed as fungal growth inhibition by double dilution method; type: functional; settings: Candidozyma auris; method in brief: as §1
Aspergillus flavus = assay: Antifungal activity against Aspergillus flavus ATCC MYA-3631 assessed as fungal growth inhibition by double dilution method; type: functional
Nakaseomyces glabratus [6] = assay: Antifungal activity against Candida glabrata ATCC 2001 assessed as fungal growth inhibition by double dilution method; type: functional; method in brief: as §1
HEK293 = assay: Cytotoxicity against human HEK-293 cells assessed as reduction in cell viability at 31.3 microg/ml; type: toxicity, cell-based; settings: dose 31.3 µg/ml
Method in brief: (§3)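 Cells in DMEM with 10% FBS and 1% Pen/Strep, seeded at 10,000 cells/well and held overnight at 37 °C, 5% CO2. Compounds added at final 31.3-0.12 µg/mL (0.05% DMSO vehicle) for 24 h. Resazurin then added for 6 h; fluorescence read at ex 560/em 590. Triton X-100 1% as positive control; values normalized to vehicle. Run in quadruplicate.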

Cryptococcus neoformans = assay: Antifungal activity against Cryptococcus neoformans ATCC MYA-895 assessed as fungal growth inhibition by double dilution method; type: functional; method in brief: as §1
Candida albicans [7] = assay: Antifungal activity against itraconazole/fluconazole resistant Candida albicans ATCC MYA-1237 assessed as fungal growth inhibition by double dilution method; type: functional; method in brief: as §2
Pichia kudriavzevii [8] = assay: Antifungal activity against Pichia kudriavzevii AR Bank # 397 assessed as fungal growth inhibition by double dilution method; type: functional; method in brief: as §1
Candida albicans [9] = assay: Antifungal activity against itraconazole/fluconazole susceptible Candida albicans ATCC MYA-2310 assessed as fungal growth inhibition by double dilution method; type: functional; method in brief: as §2
Pichia kudriavzevii [10] = assay: Antifungal activity against Pichia kudriavzevii ATCC 6258 assessed as fungal growth inhibition by double dilution method; type: functional; method in brief: as §1
Candida albicans [11] = assay: Antifungal activity against itraconazole/fluconazole susceptible Candida albicans ATCC MYA-2876 assessed as fungal growth inhibition by double dilution method; type: functional; method in brief: as §2
[Candida] auris [12] = Antifungal activity against Candida auris AR Bank # 0390 assessed as fungal growth inhibition by double dilution method; type: functional; settings: Candidozyma auris; method in brief: as §1
Aspergillus fumigatus [13] = assay: Antifungal activity against Aspergillus fumigatus NRRL 163 assessed as fungal growth inhibition by double dilution method; type: functional
[Candida] auris [14] = Antifungal activity against Candida auris AR Bank # 381 assessed as fungal growth inhibition by double dilution method; type: functional; settings: Candidozyma auris; method in brief: as §1
Candida duobushaemulonii [15] = assay: Antifungal activity against Candida duobushaemulonii AR Bank # 392 assessed as fungal growth inhibition by double dilution method; type: functional; settings: Candidozyma duobushaemuli; method in brief: as §1
[Candida] haemuloni [16] = Antifungal activity against Candida haemulonii AR Bank # 395 assessed as fungal growth inhibition by double dilution method; type: functional; settings: Candidozyma haemuli; method in brief: as §1
[Candida] auris [17] = Antifungal activity against Candida auris AR Bank # 382 assessed as fungal growth inhibition by double dilution method; type: functional; settings: Candidozyma auris; method in brief: as §1
Candida albicans [18] = assay: Antifungal activity against Candida albicans ATCC 64124 assessed as fungal growth inhibition by double dilution method; type: functional; method in brief: as §2
[Candida] auris [19] = Antifungal activity against Candida auris AR Bank # 388 assessed as fungal growth inhibition by double dilution method; type: functional; settings: Candidozyma auris; method in brief: as §1
Saccharomyces cerevisiae [20] = assay: Antifungal activity against Saccharomyces cerevisiae AR Bank # 399 assessed as fungal growth inhibition by double dilution method; type: functional; method in brief: as §1
Aspergillus terreus = assay: Antifungal activity against Aspergillus terreus ATCC MYA-3633 assessed as fungal growth inhibition by double dilution method; type: functional
[Candida] haemuloni [21] = Antifungal activity against Candida haemulonii AR Bank # 393 assessed as fungal growth inhibition by double dilution method; type: functional; settings: Candidozyma haemuli; method in brief: as §1
Candida albicans [22] = assay: Antifungal activity against Candida albicans ATCC 10231 assessed as fungal growth inhibition by double dilution method; type: functional; method in brief: as §1
Aspergillus nidulans = assay: Antifungal activity against Aspergillus nidulans ATCC 38163 assessed as fungal growth inhibition by double dilution method; type: functional
Kodamaea ohmeri = assay: Antifungal activity against Kodamaea ohmeri AR Bank # 396 assessed as fungal growth inhibition by double dilution method; type: functional; method in brief: as §1
Aspergillus fumigatus [23] = assay: Antifungal activity against Aspergillus fumigatus NRRL 6113 assessed as fungal growth inhibition by double dilution method; type: functional
[Candida] auris [24] = Antifungal activity against Candida auris AR Bank # 387 assessed as fungal growth inhibition by double dilution method; type: functional; settings: Candidozyma auris; method in brief: as §1
[Candida] auris [25] = Antifungal activity against Candida auris AR Bank # 384 assessed as fungal growth inhibition by double dilution method; type: functional; settings: Candidozyma auris; method in brief: as §1
[Candida] auris [26] = Antifungal activity against Candida auris AR Bank # 385 assessed as fungal growth inhibition by double dilution method; type: functional; settings: Candidozyma auris; method in brief: as §1
Nakaseomyces glabratus [27] = assay: Antifungal activity against Candida glabrata ATCC 22019 assessed as fungal growth inhibition by double dilution method; type: functional; method in brief: as §1
[Candida] auris [28] = Antifungal activity against Candida auris AR Bank # 386 assessed as fungal growth inhibition by double dilution method; type: functional; settings: Candidozyma auris; method in brief: as §1
Candida albicans [29] = assay: Antifungal activity against itraconazole/fluconazole resistant Candida albicans ATCC MYA-1003 assessed as fungal growth inhibition by double dilution method; type: functional; method in brief: as §2
Candida duobushaemulonii [30] = assay: Antifungal activity against Candida duobushaemulonii AR Bank # 391 assessed as fungal growth inhibition by double dilution method; type: functional; settings: Candidozyma duobushaemuli; method in brief: as §1
Clavispora lusitaniae = assay: Antifungal activity against Clavispora lusitaniae AR Bank # 398 assessed as fungal growth inhibition by double dilution method; type: functional; method in brief: as §1
[Candida] auris [31] = Antifungal activity against Candida auris AR Bank # 390 assessed as fungal growth inhibition by double dilution method; type: functional; settings: Candidozyma auris; method in brief: as §1
Candida albicans [32] = assay: Antibiofilm activity against Candida albicans ATCC 10231 assessed as reduction in biofilm production at 1.96 to 3.9 microg/ml by biofilm formation assay; type: functional, organism-based; settings: dose 1.96-3.9 µg/ml
J774.A1 = assay: Cytotoxicity against J774A.1 cells assessed as reduction in cell viability at 31.3 microg/ml; type: toxicity, cell-based; settings: mouse, dose 31.3 µg/ml; method in brief: as §3
[Candida] auris [33] = Antifungal activity against Candida auris AR Bank # 389 assessed as fungal growth inhibition by double dilution method; type: functional; settings: Candidozyma auris; method in brief: as §1
Candida duobushaemulonii [34] = assay: Antifungal activity against Candida duobushaemulonii AR Bank # 394 assessed as fungal growth inhibition by double dilution method; type: functional; settings: Candidozyma duobushaemuli; method in brief: as §1

## O=C(NNc1ccc(F)cc1)c1ccccn1
[Candida] auris [1]
  MIC: 3.9 µg/mL (≈ 16.9 µM)
Aspergillus fumigatus [2]
  MIC: 7.8 µg/mL (≈ 33.7 µM)
Candida albicans [3]
  MIC: 0.98 µg/mL (≈ 4.24 µM)
Saccharomyces cerevisiae [4]
  MIC: 1.95 µg/mL (≈ 8.43 µM)
[Candida] auris [5]
  MIC: 1.95 µg/mL (≈ 8.43 µM)
Aspergillus flavus
  MIC: 31.3 µg/mL (≈ 135 µM)
Nakaseomyces glabratus [6]
  MIC: 1.95 µg/mL (≈ 8.43 µM)
HEK293
  Activity: Non-Toxic
Cryptococcus neoformans
  MIC: 0.24 µg/mL (≈ 1.04 µM)
Candida albicans [7]
  MIC: 1.95 µg/mL (≈ 8.43 µM)
Pichia kudriavzevii [8]
  MIC: 0.24 µg/mL (≈ 1.04 µM)
Candida albicans [9]
  MIC: 1.95 µg/mL (≈ 8.43 µM)
Pichia kudriavzevii [10]
  MIC: 0.12 µg/mL (≈ 0.519 µM)
Candida albicans [11]
  MIC: 3.9 µg/mL (≈ 16.9 µM)
[Candida] auris [12]
  MIC: 0.98 µg/mL (≈ 4.24 µM)
Aspergillus fumigatus [13]
  MIC: 31.3 µg/mL (≈ 135 µM)
[Candida] auris [14]
  MIC: 0.98 µg/mL (≈ 4.24 µM)
Candida duobushaemulonii [15]
  MIC: 0.49 µg/mL (≈ 2.12 µM)
[Candida] haemuloni [16]
  MIC: 0.12 µg/mL (≈ 0.519 µM)
[Candida] auris [17]
  MIC: 1.95 µg/mL (≈ 8.43 µM)
Candida albicans [18]
  MIC: 0.98 µg/mL (≈ 4.24 µM)
[Candida] auris [19]
  MIC: 0.98 µg/mL (≈ 4.24 µM)
Saccharomyces cerevisiae [20]
  MIC: 3.9 µg/mL (≈ 16.9 µM)
Aspergillus terreus
  MIC: 1.95 µg/mL (≈ 8.43 µM)
[Candida] haemuloni [21]
  MIC: 0.24 µg/mL (≈ 1.04 µM)
Candida albicans [22]
  MIC: 0.12 µg/mL (≈ 0.519 µM)
Aspergillus nidulans
  MIC: 0.49 µg/mL (≈ 2.12 µM)
Kodamaea ohmeri
  MIC: 0.24 µg/mL (≈ 1.04 µM)
Aspergillus fumigatus [23]
  MIC: 15.6 µg/mL (≈ 67.5 µM)
[Candida] auris [24]
  MIC: 0.98 µg/mL (≈ 4.24 µM)
[Candida] auris [25]
  MIC: 3.9 µg/mL (≈ 16.9 µM)
[Candida] auris [26]
  MIC: 0.98 µg/mL (≈ 4.24 µM)
Nakaseomyces glabratus [27]
  MIC: 1.95 µg/mL (≈ 8.43 µM)
[Candida] auris [28]
  MIC: 0.49 µg/mL (≈ 2.12 µM)
Candida albicans [29]
  MIC: 0.49 µg/mL (≈ 2.12 µM)
Candida duobushaemulonii [30]
  MIC: 0.49 µg/mL (≈ 2.12 µM)
Clavispora lusitaniae
  MIC: 1.95 µg/mL (≈ 8.43 µM)
[Candida] auris [31]
  MIC: 0.98 µg/mL (≈ 4.24 µM)
Candida albicans [32]
  Activity: Active
J774.A1
  Activity: Non-Toxic
[Candida] auris [33]
  MIC: 0.49 µg/mL (≈ 2.12 µM)
Candida duobushaemulonii [34]
  MIC: 0.24 µg/mL (≈ 1.04 µM)
